ChEMBL document CHEMBL3352355, “Synthesis of novel polysubstituted (2SR,4RS)-2-heteroaryltetrahydro-1,4-epoxy-1-benzazepines and cis-2-heteroaryl-4-hydroxytetrahydro-1H-1-benzazepines as antiparasitic agents” (Eur J Med Chem, 2014)

Tests used:
Trypanosoma cruzi [1] = assay: Antiparasitic activity against amastigote stage of Trypanosoma cruzi infected in Vero cells assessed as parasite growth inhibition after 24 hrs by hemocytometery; format: functional, organism-based; details: Trypanosoma cruzi, Vero, 24 h; read-out: IC50
Summary of the method: (§1)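 Host cells were Vero for T. cruzi (infected with tissue-derived trypomastigotes) and THP-1 (PMA-transformed, 10 ng/mL) for L. (L.) infantum (infected with late-phase promastigotes), at 1:10 cell:parasite for 24 h. Serial dilutions were given as two doses, the second on day 3 with a medium change. Read-out was % infected cells on methanol-fixed, Giemsa-stained slides (300 cells). IC50 came from sigmoidal regression; experiments in duplicate, concentrations in triplicate.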

[2] = Selectivity index, ratio of CC50 for African green monkey Vero cells to IC50 for amastigote stage of Trypanosoma cruzi; format: functional
Summary of the method: (§2)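 Selectivity index was calculated as CC50 in Vero (T. cruzi) or THP-1 (L. infantum) cells divided by parasite IC50. Both values came from 72 h mammalian-cell MTT assays and the parasite assays; SI ≥ 3 was defined as parasite-selective.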

[3] = Selectivity index, ratio of CC50 for African green monkey Vero cells to IC50 for epimastigote stage of Trypanosoma cruzi; format: functional; summary of the method: as §2
[4] = Cytotoxicity against human THP1 cells; format: cell-based; details: THP-1 cells
Summary of the method: (§3)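 Vero monolayers or THP-1 cells (made adherent with 10 ng/mL PMA), in RPMI 1640 with 10% hiFCS, were exposed to compound (0.3–300 µg/mL) for 72 h at 37 °C, 5% CO2. Viability was measured by MTT, with formazan dissolved in DMSO and read at 580 nm. % cytotoxicity was calculated against untreated cells; CC50 came from sigmoidal regression, given as mean ± SD.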

[5] = Cytotoxicity against African green monkey Vero cells; format: cell-based; details: chlorocebus sabaeus; summary of the method: as §3
Leishmania infantum [6] = assay: Antiparasitic activity against promastigote stage of Leishmania infantum assessed as parasite growth inhibition after 72 hrs by hemocytometery
[7] = Selectivity index, ratio of CC50 for human THP1 cells to IC50 for promastigote stage of Leishmania infantum; format: functional, THP-1; summary of the method: as §2
Leishmania infantum [8] = assay: Antiparasitic activity against amastigote stage of Leishmania infantum infected in THP1 cells assessed as parasite growth inhibition after 24 hrs by hemocytometery; format: functional, organism-based, THP-1; details: Leishmania infantum, THP-1, 24 h; read-out: IC50; summary of the method: as §1
Trypanosoma cruzi [9] = assay: Antiparasitic activity against epimastigote stage of Trypanosoma cruzi infected in Vero cells assessed as parasite growth inhibition […] by hemocytometery; format: functional, organism-based
Summary of the method: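 Exponential-phase T. cruzi Sylvio X10 epimastigotes (LIT medium with hiFCS) or L. (L.) infantum MHOM/BR/74/PP75 promastigotes (RPMI 1640, hemin, HEPES, 10% hiFCS) were exposed to threefold serial dilutions (0.3–300 µg/mL) for 72 h at 28 °C. Viable parasites were counted by hemocytometer with 0.25% eosin yellow. IC50 came from sigmoidal regression, given as mean ± SD.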

[10] = Selectivity index, ratio of CC50 for human THP1 cells to IC50 for amastigote stage of Leishmania infantum; format: functional, THP-1; summary of the method: as §2

Compound | IC50 (Trypanosoma cruzi [1]) [µM] | Selectivity Index [2] | Selectivity Index [3] | CC50 [4] [µM] | CC50 [5] [µM] | IC50 (Leishmania infantum [6]) [µM] | Selectivity Index [7] | IC50 (Leishmania infantum [8]) [µM] | IC50 (Trypanosoma cruzi [9]) [µM] | Selectivity Index [10]
FC(F)(F)Oc1ccc2c(c1)C[C@@H]1C[C@@H](c3ccco3)N2O1 (racemic) | 319 | 0.3 | 0.6 | 319 | 93.4 | 16 | 19.9 | 172 | 166 | 1.9
Fc1ccc2c(c1)C[C@@H]1C[C@@H](c3cccs3)N2O1 (racemic) | 103 | 13.5 | 13.5 | 991 | 1400 | 11.5 | 86.6 | 177 | 104 | 5.6
